Data as given in PubChem BioAssay AID588760 (Johns Hopkins Ion Channel Center, 2011).
Activity calls are given as the source filed them.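 How the source made its calls: active means fitted dose response curve and peak inhibition of the Kir2.1 potassium channel above 30% at some dose; inactive means no dose response or no inhibition at any dose.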

Target: Inward rectifier potassium channel 2 (Mus musculus) (UniProt P35561)
Experiment: off-target blockade of inward rectifier Kir2.1 – cell-based, FluxOR thallium flux, CRC round 3, selectivity assay for KCNK9 inhibitor project, SAR follow-up (AID 588760)
Conditions: Kir2.1-expressing cells, 20 min; series mostly up to 30 µM
Summary of the method: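 Assay system: FluxOR-loaded Kir2.1 HEK293 cells; Also added: K2SO4/Tl2SO4 stimulus; Replicates: at least duplicate measurements per concentration; Measured by: kinetic fluorescence of thallium-sensitive dye; Incubation: dye loading 90 min RT, compound 20 min RT pre-stimulus.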

Chain of Inward rectifier potassium channel 2 (Mus musculus) (P35561 whole entry, looked up): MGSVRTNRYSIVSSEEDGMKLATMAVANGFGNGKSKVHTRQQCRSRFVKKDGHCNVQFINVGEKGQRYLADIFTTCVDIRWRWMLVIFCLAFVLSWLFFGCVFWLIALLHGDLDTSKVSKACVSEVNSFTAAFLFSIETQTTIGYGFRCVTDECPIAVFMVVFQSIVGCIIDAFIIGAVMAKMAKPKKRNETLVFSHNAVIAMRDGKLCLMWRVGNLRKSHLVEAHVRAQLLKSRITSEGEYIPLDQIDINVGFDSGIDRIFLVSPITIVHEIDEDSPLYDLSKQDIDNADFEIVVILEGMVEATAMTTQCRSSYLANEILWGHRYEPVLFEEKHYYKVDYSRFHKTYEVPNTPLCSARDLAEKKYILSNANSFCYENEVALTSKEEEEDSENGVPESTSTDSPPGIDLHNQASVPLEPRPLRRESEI

outcome, inactive:
CC(C1CC2CCC1C2)n1c(-c2ccccc2F)n[nH]c1=S (stereo unspecified), COc1ccccc1C(=O)Nc1cc(NC(=O)c2ccccc2C(C)C)ccc1F, CC(C1CC2CCC1C2)n1c(-c2cccn2C)n[nH]c1=S (stereo unspecified), CC(C1CC2CCC1C2)n1c(SCC(=O)c2ccc(Cl)c(Cl)c2)nnc1-c1ccco1 (stereo unspecified), C[C@H](C1CCCCC1)n1c(-c2ccco2)n[nH]c1=S, CC(C1CC2CCC1C2)n1c(-c2ccco2)n[nH]c1=O (stereo unspecified), CC(C1C2CCC1CC2)n1c(-c2ccco2)n[nH]c1=S (stereo unspecified), COc1ccc(C(=O)CSc2nnc(-c3ccco3)n2C(C)C2CC3CCC2C3)cc1OC (stereo unspecified), CC(C1CC2CCC1C2)N(C)C(=O)c1ccco1 (stereo unspecified), CC(C1CC2CCC1C2)n1c(-c2ccccn2)n[nH]c1=S (stereo unspecified), CC(NC(=O)c1ccco1)C1CC2CCC1C2 (stereo unspecified), CC(CC1CC2CCC1C2)n1c(-c2ccco2)n[nH]c1=S (stereo unspecified), CC(C1CCCCC1)n1c(-c2ccco2)n[nH]c1=S (stereo unspecified), C[C@@H](C1CCCCC1)n1c(-c2ccco2)n[nH]c1=S, COc1cccc(Cc2n[nH]c(=S)n2C(C)C2CC3CCC2C3)c1 (stereo unspecified), S=c1[nH]nc(-c2ccco2)n1C1CC2CCC1C2 (stereo unspecified), COc1cccc(-c2nnc(S(C)(=O)=O)n2C(C)C2CC3CCC2C3)c1 (stereo unspecified), CC(C)c1ccccc1C(=O)Nc1cccc(NC(=O)c2ccccc2OC(F)(F)F)c1, CC(C1CC2CCC1C2)n1c(-c2cccs2)n[nH]c1=S (stereo unspecified), CSc1nnc(-c2ccco2)n1C(C)C1CC2CCC1C2 (stereo unspecified), COc1cc(OC)cc(-c2n[nH]c(=S)n2C(C)C2CC3CCC2C3)c1 (stereo unspecified)
